Converted amounts (≈) assume the structure as drawn.
How the values were obtained:
MT4 = assay: Cytotoxicity against human MT4 cells after 96 hrs; assay type: functional, cell-based; settings: MT4, 96 h
HepG2 = assay: Cytotoxicity against human HepG2 cells after 96 hrs; assay type: functional, cell-based; settings: HepG2, 96 h
DU-145 = assay: Cytotoxicity against human DU145 cells after 96 hrs; assay type: functional, cell-based; settings: DU-145, 96 h
Staphylococcus aureus = assay: Antibacterial activity against Staphylococcus aureus ATCC 25923 after 20 hrs by doubling dilution method; assay type: functional; settings: ATCC 25923, 20 h
Summary of the method: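 Broth doubling-dilution in 96-well format: overnight nutrient-broth cultures (37 °C) adjusted to about 10^5 cells/mL; compound stocks in EtOH diluted 2-fold across wells in culture suspension. After 20 h at 37 °C in moist atmosphere, thiazolyl blue tetrazolium added, 4 h further incubation; living bacteria seen as violet turbid wells; MIC read as lowest inhibitory concentration.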

[1] = Selectivity ratio of IC50 for human CRL7065 to MIC for Staphylococcus aureus ATCC 25923; assay type: functional

Row | SMILES | MIC (Staphylococcus aureus) [µM] | IC50 (MT4) [µM] | IC50 (HepG2) [µM] | IC50 (DU-145) [µM] | Ratio [1]
1 | COc1cc([C@@H]2c3cc4c(cc3[C@@H](O[C@@H]3O[C@@H]5CO[C@@H](C)O[C@H]5[C@H](O)[C@H]3O)[C@H]3COC(=O)[C@H]23)OCO4)cc(OC)c1O [ETOPOSIDE] | – | 0.09 | 4 | 3 | –
2 | C=C1CC[C@]2(C)OC3=C(C(=O)C(C)(C)C(=O)C3(C)C)[C@@H](C(C)C)[C@@H]2[C@H]1C1CCCC1(C)C (relative stereo) | > 560 | > 100 | – | – | –
3 | CC(C)[C@@H]1C[C@@]2(CC[C@]3(C(C)C)C[C@H]23)OC2=C1C(=O)C(C)(C)C(=O)C2(C)C (relative stereo) | > 560 | 41.4 | – | – | –
4 | CC[C@@]1(O)C(=O)OCc2c1cc1n(c2=O)Cc2cc3ccccc3nc2-1 [CAMPTOTHECIN] | – | – | 0.02 | 0.015 | –

Continued, in another order:

Row | MIC (Staphylococcus aureus) [µM] | SMILES | IC50 (MT4) [µM] | IC50 (HepG2) [µM] | IC50 (DU-145) [µM] | Ratio [1]
5 | 4 (≈ 1.29 µg/mL) | O=C(N[C@H](CO)[C@H](O)c1ccc([N+](=O)[O-])cc1)C(Cl)Cl [CHLORAMPHENICOL] | – | – | – | –
6 | 0.38 (≈ 0.248 µg/mL) | CC(C)C(=O)c1c(O)c([C@H](C2=C(O)C(C)(C)C(=O)C(C)(C)C2=O)C(C)C)c2c3c1OC(C)(C)C[C@H]3[C@H]1C(C)(C)C(=O)C(C)(C)[C@@]1(O)O2 (relative stereo) | 2.1 | 4 | 3 | 35
7 | 2.2 (≈ 1.47 µg/mL) | CC(C)C(=O)c1c(O)c([C@H](C2=C(O)C(C)(C)C(=O)C(C)(C)C2=O)C(C)C)c(O)c([C@H](C2=C(O)C(C)(C)C(=O)C(C)(C)C2=O)C(C)C)c1O [MYRTUCOMMULONE A] | 4.7 | 6 | 5 | –
